From ChEMBL document CHEMBL1687903, “Claurailas A-D, cytotoxic carbazole alkaloids from the roots of Clausena harmandiana” (J Nat Prod, 2011)

Legend:
KB = experiment: Cytotoxicity against human KB cells by resazurin microplate assay; type: functional, cell-based
Summary of the method: (§1)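 Resazurin microplate assay (REMA) on human epidermoid carcinoma KB and human small cell lung cancer NCI-H187 lines, with ellipticine as reference substance. Activity reported as IC50 in μM.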

NCI-H187 = experiment: Cytotoxicity against human NCI-H187 by resazurin microplate assay; type: functional, cell-based; summary of the method: as §1
Vero = experiment: Cytotoxicity against african green monkey Vero cells by green fluorescent protein microplate assay; type: cell-based; settings: Chlorocebus sabaeus
Summary of the method: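 Green fluorescent protein-based assay on Vero cells (African green monkey kidney), used as the normal-cell counterscreen, with ellipticine as reference substance. Activity reported as IC50 in μM.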

Compound | IC50 (KB) [µM] | IC50 (NCI-H187) [µM] | IC50 (Vero) [µM]
COc1ccc2c(c1)[nH]c1cc(OC)c(C(=O)O)cc12 [CLAUSINE K] | > 200 | 139 | 178
COC(=O)c1cc(O)c2[nH]c3ccccc3c2c1 [CLAUSINE E] | 108 | 94.6 | 152
COc1cc(C=O)cc2c1[nH]c1ccccc12 [MURRAYANINE] | 72.2 | 11.5 | > 200
C=CC(C)(C)c1c2c(c(OC)c3ccc(=O)oc13)C=CC(C)(C)O2 [DENTATIN] | 114 | 45.4 | > 200
COC(=O)c1ccc2[nH]c3ccc4c(c3c2c1)C=CC(C)(C)O4 [CLAURAILAS C] | > 200 | > 200 | > 200
COc1c2c(cc3oc(=O)ccc13)OC(C)(C)C=C2 [XANTHOXYLETIN] | 133 | > 200 | > 200
COc1ccc2c(c1)[nH]c1c(O)cc(C=O)cc12 | 10.7 | 10.4 | 180
COc1ccc2c(c1)[nH]c1cc(OC)c(C=O)cc12 [LANSINE] | > 200 | 102 | > 200
CC1(C)C=Cc2c(ccc3[nH]c4cc(O)c(C=O)cc4c23)O1 [CLAURAILAS D] | 30.6 | 7.54 | 29.4
COc1ccc2c(c1)[nH]c1c(OC)cc(C=O)cc12 [CLAURAILAS A] | > 200 | 13.5 | > 200
Cc1c2ccncc2c(C)c2c1[nH]c1ccccc12 [ELLIPTECINE] |  | 2.76 | 3.82
COc1ccc2c(c1)[nH]c1c(CC=C(C)C)c(O)c(C=O)cc12 | 2.75 | 1.68 | > 200
C=CC(C)(C)c1c2c(c(O)c3ccc(=O)oc13)C=CC(C)(C)O2 [NORDENTATIN] | 20.6 | 11.8 | 56.4
CC(C)=CCc1c(O)c(C=O)cc2c1[nH]c1cc(O)ccc12 [7-HYDROXYHEPTAPHYLLINE] | 27.9 | 14.6 | 41.2
O=Cc1cc(O)c2[nH]c3ccccc3c2c1 [O-DEMETHYLMURRAYANINE] | 5.49 | 19.2 | 104
Cc1cc2c([nH]c3c(O)cccc32)c2c1OC(C)(C)C=C2 [CLAURAILAS B] | > 200 | > 200 | > 200
Cc1cc2c([nH]c3ccccc32)c2c1OC(C)(C)C=C2 [GRINIMIBINE] | 7.02 | 22.4 | > 200
O=Cc1cc2c(cc1O)[nH]c1cc(O)ccc12 [CLAUSINE O] | 59.6 | 74.7 | 64.6
CC(C)=CCc1c(O)c(C=O)cc2c1[nH]c1ccccc12 [HEPTAPHYLLINE] | 1.61 | 1.32 | 92.5
